According to ChEMBL document CHEMBL5107970, “Synthesis of a fluorinated pyronin that enables blue light to rapidly depolarize mitochondria” (RSC Med Chem, 2022):
Calls of active or inactive are those of the source. No cut-off for these calls is given here.

What was measured:
[1] = Cytotoxicity against human Jurkat cells assessed as reduction in cell viability incubated for 48 hrs by flow cytometry; format: toxicity, cell-based
[2] = Cytotoxicity against human HeLa cells assessed as reduction in cell viability incubated for 48 hrs by flow cytometry; format: toxicity, cell-based
[3] = Stability in human Jurkat lymphocytes assessed as half life in mitochondria at 10 uM incubated for 1 hrs by flow cytometry; format: ADME
[4] = Drug distribution in human HeLa cells assessed as fluorescence in lysosome at 10 uM incubated for 1 to 3 hrs by LysoTracker red staining based confocal laser scanning microscopy; format: ADME, cell-based; conditions: time 1-3 hrs
Summary of the method: (§1)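 HeLa cells seeded 20,000/well on chambered coverslips and grown 24 h. Compound diluted 1,000-fold from DMSO stock into complete medium (0.1% DMSO) and given at 37 °C, then co-imaged with MitoTracker Deep Red or LysoTracker Red. Live-cell confocal imaging with 63X oil objective, without washing.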

[5] = Drug distribution in human HeLa cells assessed as fluorescence in mitochondria at 10 uM incubated for 1 to 3 hrs by MitoTracker Deep Red staining based confocal laser scanning microscopy; format: ADME; conditions: time 1-3 hrs; summary of the method: as §1
[6] = system: HeLa; experiment: Induction of reactive oxygen species generation in human HeLa cells assessed as increase in ROS level at 20 uM incubated for 1 hr in presence of dihydroethidium by confocal microscopy; format: functional, cell-based
Summary of the method: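 HeLa cells were seeded at 20,000 per well in chambered coverslips and grown 16 h before treatment at 37 °C. Dihydroethidium (5 µM) was then added for 1 h, and cells were washed twice with complete medium. Confocal imaging followed. Ethidium signal was quantified as mean fluorescence in regions of interest drawn around nuclei.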

[7] = Drug distribution in human HeLa cells assessed as fluorescence in mitochondria at 2 uM incubated for 1 hrs by confocal laser scanning microscopy; format: ADME
[8] = Stability of compound in ethanol at 5 uM incubated for 1 hrs by fluorescence spectroscopy; format: physicochemical
[9] = system: HeLa; experiment: Induction of reactive oxygen species generation in human HeLa cells assessed as increase in ROS level at 2 uM incubated for 1 hr in presence of dihydroethidium by confocal microscopy; format: functional, cell-based
Summary of the method: (§2)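 HeLa cells seeded 20,000/well and grown 16 h. Pyronin 2 μM for 1 h at 37 °C, then DHE 5 μM for 1 h, then two washes with complete medium. Irradiation was 488 nm laser scanning at 25% power. ROIs drawn around nuclei to give mean ethidium fluorescence. Antimycin A 20 μM served as positive control; DHE-only cells were irradiated 1 or 2 min.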

[10] = target: Albumin (Bos taurus, UniProt P02769); experiment: Stability of the compound assessed as bovine serum albumin mediated drug degradation at 10 uM incubated for 1 hrs followed by blue-light irradiation for 10 mins by fluorescence spectroscopy; format: ADME; conditions: cattle, 1.167 h, time 70 min
Sequence of Albumin (P02769 whole entry): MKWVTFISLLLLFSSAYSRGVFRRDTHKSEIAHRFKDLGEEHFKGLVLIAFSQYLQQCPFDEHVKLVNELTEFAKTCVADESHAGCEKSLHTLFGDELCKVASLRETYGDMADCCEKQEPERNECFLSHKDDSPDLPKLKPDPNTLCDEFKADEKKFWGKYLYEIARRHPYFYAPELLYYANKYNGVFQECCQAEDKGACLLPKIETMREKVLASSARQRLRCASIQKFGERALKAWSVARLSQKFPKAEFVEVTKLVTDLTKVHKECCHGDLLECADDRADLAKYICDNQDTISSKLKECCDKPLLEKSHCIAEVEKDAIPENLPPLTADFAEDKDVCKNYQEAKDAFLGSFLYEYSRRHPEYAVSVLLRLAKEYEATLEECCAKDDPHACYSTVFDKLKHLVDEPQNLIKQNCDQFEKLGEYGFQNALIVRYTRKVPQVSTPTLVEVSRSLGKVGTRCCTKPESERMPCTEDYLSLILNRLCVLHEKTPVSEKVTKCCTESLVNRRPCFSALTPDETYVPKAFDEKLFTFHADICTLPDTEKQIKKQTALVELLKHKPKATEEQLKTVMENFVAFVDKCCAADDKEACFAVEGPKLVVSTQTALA

[11] = system: HeLa; experiment: Induction of mitochondrial membrane potential depolarization in human HeLa cells assessed as diffuse fluorescence from mitochondria to cytoplasm and nucleus at 10 uM incubated for 1 hrs in presence of blue-light irradiation by MitoTracker Deep red and LysoTracker red staining based confocal laser scanning microscopy; format: functional, cell-based
Summary of the method: (§3)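 Live HeLa cells seeded 20,000/well and grown 24 h, then loaded with probe 10 μM for 1 h at 37 °C (0.1% DMSO). Then either irradiated at 488 nm for 60 s or given CCCP 10 μM for 5 min. Unwashed cells imaged by confocal (Ex. 488 nm, Em. 500–600 nm) and DIC.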

[12] = system: HeLa; experiment: Induction of mitochondrial membrane potential depolarization in human HeLa cells assessed as fluorescence in nucleoli at 10 uM preincubated for 60 mins followed by CCCP treatment and measured after 5 mins by MitoTracker Deep Red and LysoTracker red staining based confocal laser scanning microscopy; format: functional, cell-based; conditions: time 65.0 min; summary of the method: as §3
[13] = system: HeLa; experiment: Induction of mitochondrial membrane potential depolarization in human HeLa cells assessed as fluorescence in nucleoli at 10 uM incubated for 60 mins followed by blue-light irradiation for 60 sec by MitoTracker Deep Red staining based confocal laser scanning microscopy; format: functional, cell-based; conditions: time 61.0 min; summary of the method: as §3
[14] = system: HeLa; experiment: Induction of reactive oxygen species generation in human HeLa cells assessed as fold increase in ROS level by measuring nuclear fluorescence at 2 uM incubated for 60 mins followed by blue-light irradiation for 1 mins in presence of dihydroethidium by confocal microscopy; format: functional; conditions: time 61 min, 1.017 h; summary of the method: as §2
[15] = system: HeLa; experiment: Induction of reactive oxygen species generation in human HeLa cells assessed as fold increase in ROS level by measuring nuclear fluorescence at 2 uM incubated for 60 mins followed by blue-light irradiation for 2 mins by confocal microscopy; format: functional; conditions: time 62 min, 1.033 h; summary of the method: as §2
[16] = Stability of the compound assessed as bovine serum albumin mediated drug degradation at 10 uM incubated for 1 hrs by fluorescence spectroscopy; format: ADME; conditions: cattle

Structure (SMILES): CCNc1c2cc(F)c(=[N+](CC)CC)cc-2oc2cc(N(CC)CC)c(F)cc12.O=C([O-])C(F)(F)F
- IC50 at 48 h [1]: 800 nM
- IC50 at 48 h [2]: 3000 nM
- half-life at 10 µM [3]: 60 min
- Drug uptake [4]: Active
- Drug uptake [5]: Active

Structure (SMILES): CCCCCC[C@H]1C(=O)O[C@H](C)[C@H](NC(=O)c2cccc(NC=O)c2O)C(=O)O[C@@H](C)[C@@H]1OC(=O)CC(C)C
- Activity [6]: Active

Structure (SMILES): CCN(CC)c1ccc2cc3ccc(N(CC)CC)cc3[o+]c2c1.[Cl-]
- IC50 at 48 h [1]: 100 nM
- Activity [7]: Active
- IC50 at 48 h [2]: 2000 nM
- half-life at 10 µM [3]: 6 min
- Stability [8]: Stable
- Activity [9]: Active

Structure (SMILES): CCN(CC)c1cc2oc3cc(=[N+](CC)CC)c(F)cc-3cc2cc1F.O=C([O-])C(F)(F)F
- Stability [10]: Unstable
- IC50 at 48 h [1]: 1000 nM
- Activity [7]: Active
- Activity [11]: Active
- IC50 at 48 h [2]: 9000 nM
- Activity [12]: Active
- Activity [13]: Active
- half-life at 10 µM [3]: 12 min
- Stability [8]: Stable
- fold change (FC) [14]: 1.5
- fold change (FC) [15]: 2.7
- Stability [16]: Unstable
- Drug uptake [5]: Active
- Activity [9]: Active

Structure (SMILES): CCN(CC)c1cc2oc3cc(N(CC)CC)c(F)cc3c(=O)c2cc1F
- IC50 at 48 h [1]: 17000 nM
- IC50 at 48 h [2]: 51000 nM
- half-life at 10 µM [3]: 5 min

Structure (SMILES): Fc1cc2cc3cc(F)c(=[N+]4CCC4)cc-3oc2cc1N1CCC1.O=C([O-])C(F)(F)F
- IC50 at 48 h [1]: 900 nM
- IC50 at 48 h [2]: 15000 nM
- half-life at 10 µM [3]: 15 min
- Stability [8]: Stable

Structure (SMILES): COC(=O)c1ccccc1-c1c2ccc(=N)cc-2oc2cc(N)ccc12.Cl [RHODAMINE123]
- half-life at 10 µM [3]: > 1000 min

Structure (SMILES): O=C([O-])C(F)(F)F.c1cc(=[N+]2CCC2)cc2oc3cc(N4CCC4)ccc3cc1-2
- IC50 at 48 h [1]: 200 nM
- IC50 at 48 h [2]: 3000 nM
- half-life at 10 µM [3]: 30 min
- Stability [8]: Stable
- Drug uptake [5]: Active
